The species named for data set [1] is Homo sapiens. In words: Selectivity ratio of Ke for OX2 receptor (unknown origin) to Ke for OX1 receptor (unknown origin).
Data set [2] addresses T1, Orexin/Hypocretin receptor type 1 (Homo sapiens) (UniProt O43613).
T1 sequence (whole entry): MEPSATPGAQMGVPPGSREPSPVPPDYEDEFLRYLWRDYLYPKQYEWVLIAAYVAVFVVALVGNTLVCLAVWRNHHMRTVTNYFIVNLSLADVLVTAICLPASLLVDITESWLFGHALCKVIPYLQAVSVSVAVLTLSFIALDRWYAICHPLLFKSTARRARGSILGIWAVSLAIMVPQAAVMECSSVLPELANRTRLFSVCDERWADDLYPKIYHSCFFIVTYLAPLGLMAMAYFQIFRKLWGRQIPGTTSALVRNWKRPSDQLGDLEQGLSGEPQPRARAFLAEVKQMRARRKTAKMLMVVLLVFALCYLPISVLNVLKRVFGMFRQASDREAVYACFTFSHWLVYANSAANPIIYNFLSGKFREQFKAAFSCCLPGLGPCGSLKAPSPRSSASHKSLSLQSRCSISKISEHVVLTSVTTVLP
In words: Agonist activity at OX1 receptor (unknown origin) expressed in RD-HGA16 cells assessed as calcium mobilization at 10 uM by fluorescence assay. It is filed as functional, cell-based. A general note: Calcium flux is commonly read through the fluorescence of an indicator in the cells.

For data set [3], the target named is T1, Orexin/Hypocretin receptor type 1 (Homo sapiens). In words: Antagonist activity at OX1 receptor (unknown origin) expressed in RD-HGA16 cells assessed as inhibition orexin A-induced calcium mobilization by fluorescence assay. Type of data set: functional, cell-based.
Data set [4] concerns the target T2, Orexin receptor type 2 (Homo sapiens) (UniProt O43614).
T2 sequence (whole entry): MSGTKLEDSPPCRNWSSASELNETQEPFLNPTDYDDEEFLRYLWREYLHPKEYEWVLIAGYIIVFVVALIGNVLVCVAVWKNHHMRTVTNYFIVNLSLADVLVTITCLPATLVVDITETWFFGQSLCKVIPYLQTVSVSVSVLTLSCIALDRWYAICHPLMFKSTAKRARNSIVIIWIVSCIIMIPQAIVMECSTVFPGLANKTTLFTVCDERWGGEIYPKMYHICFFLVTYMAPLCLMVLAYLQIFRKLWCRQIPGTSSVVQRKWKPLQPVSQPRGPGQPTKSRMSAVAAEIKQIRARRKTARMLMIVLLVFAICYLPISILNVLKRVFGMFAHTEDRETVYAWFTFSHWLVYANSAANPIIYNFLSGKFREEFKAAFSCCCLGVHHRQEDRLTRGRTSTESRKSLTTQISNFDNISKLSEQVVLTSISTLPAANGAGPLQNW
In words: Antagonist activity at OX2 receptor (unknown origin) expressed in RD-HGA16 cells assessed as inhibition orexin A-induced calcium mobilization by fluorescence assay. It is filed as functional, cell-based.

For data set [5], the system named is Rattus norvegicus. In words: Antiaddictive activity in Sprague-Dawley rat assessed as reduction of cocaine-induced conditioned place preference at 20 mg/kg, ip administered 10 mins before cocaine challenge measured for 15 mins. It is filed as functional, organism-based. The arrangement: dose 20 mg/kg. Summed up:
(§1)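 Unbiased two-compartment place conditioning in rats. Pretest 30 min with free access, first 15 min scored. Rats excluded if >75% or <25% of time in one side. Eight alternating conditioning days, 30 min confinement, vehicle on odd days and drug on even days. In the combination group, compound was given 10 min before cocaine 10 mg/kg. Injection volume 1 mL/kg. Preference score = drug-side time on test day minus pretest.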

Data set [6] concerns Rattus norvegicus. In words: Induction of conditioned place preference in Sprague-Dawley rat at 20 mg/kg, ip measured for 15 mins. Type of data set: organism-based. The arrangement: dose 20 mg/kg, route intraperitoneal. As to conditions: in vivo, 0.25 h. Summed up:
as §1

The target of data set [7] is T3, Orexin receptor type 2 (Homo sapiens, UniProt O43614).
T3 sequence (O43614 whole entry): T2 sequence (whole entry)
In words: Antagonist activity at OX2 receptor (unknown origin).

Structures are written as SMILES. Activity calls are given as the source filed them. The calls are words filed in the database; no cut-off is given here. A value given as a limit tells only on which side of the number the result lay.

In the case of `COc1ccc(CC2c3cc(OC)c(OC)cc3CCN2CC(=O)N[C@@H](C)c2ccccc2)cc1OC` (single isomer, unassigned; diastereomer 2), the Ratio in data set [1] is greater than 125. In addition, the result in data set [2] was inactive. Further, the Ke(app) in data set [3] was 80 nM; in data set [4] it was greater than 10 µM.
As for `COc1ccc(CC2c3cc(OCC(F)(F)F)c(OC)cc3CCN2CC(=O)NCc2cccnc2)cc1OC` (stereo not drawn), the result in data set [5] was Active. Moreover, the outcome in data set [2] was inactive. For the same compound, the Ke(app) in data set [3] was found to be 8.5 nM. The Activity result in data set [6] is recorded as “Non-toxic”.
Regarding `COc1ccc(CC2c3cc(OC)c(OC)cc3CCN2CC(=O)NCc2ccc(F)cc2)cc1OC` (stereo not drawn), the Ratio in data set [1] came to 12.4. In data set [2], the outcome was inactive. In addition, the Ke(app) in data set [3] is 279 nM.
On to `COc1ccc(CC2c3cc(OC)c(OC)cc3CCN2CC(=O)Nc2ccccc2-c2ccccc2)cc1OC` (stereo not drawn), for which the Ratio in data set [1] is 1.9. Besides, the result in data set [2] was inactive. In addition, the Ke(app) in data set [3] came out at 944 nM.
For the compound `CCCCOc1cc2c(cc1OC)CCN(CC(=O)NCc1ccccc1)C2Cc1ccc(OC)c(OC)c1` (stereo not drawn), the Ratio in data set [1] worked out at 34.6. Further, the result in data set [2] was inactive. The Ke(app) in data set [3] was 54.7 nM.
The corresponding values for `CCCCCCCNC(=O)CN1CCc2cc(OC)c(OC)cc2C1Cc1ccc(OC)c(OC)c1` (stereo not drawn) are 3.9, “inactive” and 589 nM.
With `COc1ccc(CC2c3cc(OC)c(OC)cc3CCN2CC(=O)NCc2ccc(Cl)cc2)cc1OC` (stereo not drawn), the Ratio in data set [1] is 14. Further, the outcome in data set [2] was inactive. Also, the Ke(app) in data set [3] stood at 162 nM.
Regarding `COc1ccc(CC2c3cc(OCCC(C)C)c(OC)cc3CCN2CC(=O)NCc2ccccc2)cc1OC` (stereo not drawn), the Ratio in data set [1] worked out at 12. Further, the outcome in data set [2] was inactive. Further, the Ke(app) in data set [3] is 326 nM.
As for `COc1ccc(CC2c3cc(OS(C)(=O)=O)c(OC)cc3CCN2CC(=O)NCc2ccccc2)cc1OC` (stereo not drawn), in data set [1], the Ratio was 297. For the same compound, the result in data set [2] was inactive. The Ke(app) in data set [3] was 7.3 nM.
On to `COc1ccc(CC2c3cc(OC)c(OC)cc3CCN2CC(=O)NC2CCCc3ccccc32)cc1OC` (stereo not drawn), for which the Ratio in data set [1] is 15.9. Besides, the result in data set [2] was inactive. Further, the Ke(app) in data set [3] came out at 41.1 nM.
As for `CNC(=O)[C@@H](c1ccccc1)N1CCc2cc(OC)c(OC)cc2[C@@H]1CCc1ccc(C(F)(F)F)cc1` [ALMOREXANT], the midpoint of inhibition in data set [7], the IC50, lay at 8.1 µM.

These data come from ChEMBL document CHEMBL2417373, “Substituted tetrahydroisoquinolines as selective antagonists for the orexin 1 receptor” (J Med Chem, 2013).
